Laboratory results as given in ChEMBL document CHEMBL4513216, “Probing the Open Global Health Chemical Diversity Library for Multistage-Active Starting Points for Next-Generation Antimalarials” (ACS Infect Dis, 2020).

Assay: Toxicity liver stage against HepG2, at 10uM
Type: cell-based
Set-up: test concentration 10 uM, cell line HepG2-A16-CD81EGFP
Conditions: human, HepG2-A16-CD81EGFP cells; read-out: INHIBITION
Outline: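 Uninfected HepG2-A16-CD81EGFP cells, 3 × 10^3 per well, 1536-well, plated on prespotted compound at 10 μM final, parasite-free screening media added to match infected plates; puromycin 10 μM positive, DMSO 0.5% negative; run in parallel with 48 h PbLuc assay at 37 °C, 5% CO2; viability by CellTiter-Glo luminescence, normalized to controls.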

Row | SMILES | cytotoxicity at 10 µM [%]
1 | Cc1ccccc1CN1CCC[C@H]1c1nc(-c2cncnc2N)no1 | -0.921
2 | COc1coc(C(=O)Nc2nc(-c3ccncc3)cs2)cc1=O | -7.97
3 | Cc1ccc(S(=O)(=O)c2ncccc2CN2CCCC2)cc1 | -49.4
4 | CCc1ccc(S(=O)(=O)N2CC3(COC(C)(C)OC3)C2)s1 | 5.76
5 | O=C1[C@H]2CN(c3ncc(F)cn3)C[C@H]2CN1CC1CC1 | 6.19
6 | Cc1nnc([C@@H]2CCO[C@@H]3CCN(C(=O)Cc4ccsc4)C[C@@H]32)o1 | 9.43
7 | Cc1ccc(C(=O)N2CCN3C[C@H](Oc4cncnc4)C[C@H]3C2)cn1 | 5.01
8 | Cc1noc(C)c1CN1CC2(CCN(C(=O)c3cccn3C)C2)CC1=O (centres undefined) | 6.53
9 | CCc1ccc(C(=O)N2CC(C(=O)NC(C)C)C3(CCOCC3)C2)cc1 (centres undefined) | 3.65
10 | CCN1CCCC(O)(CN(C)Cc2c(C)nn(C)c2C)C1 (centres undefined) | 4.95
11 | COCCNC(=O)C(C)n1nc(-c2ccco2)cc(N)c1=O (centres undefined) | 2.62
12 | COc1cccc([C@@]2(O)CC[C@@H]3CN(C(=O)c4ccn(C)n4)C[C@@H]32)c1 | 2
13 | Cc1noc(-c2cnc(NCC3CCCO3)nc2-c2ccco2)c1C (centres undefined) | 7.74
14 | COCC(=O)N1CCCC(c2nc(N(C)C)ncc2-c2ccccc2)C1 (centres undefined) | 6.1
15 | Cc1nccn1CC1CCCN(S(=O)(=O)c2cnn(C)c2)C1 (centres undefined) | 8.58
16 | CC(=O)N1CCc2nnc(C3CCCCN3CC3CCCCC3)n2CC1 (centres undefined) | 10.2
17 | Cc1nccc(N2CCCC(C)(C(=O)NC3CCCC3)C2)n1 (centres undefined) | -18.6
18 | CN1CCN(C(=O)C2CCCN(c3cccnn3)C2)CC1 (centres undefined) | -10.8
19 | Cc1cccc(CN2CCC(C3Nc4ccccc4S(=O)(=O)N3)CC2)n1 (centres undefined) | -18.9
20 | CC(C)N1CCC(c2nccnc2Nc2ncccn2)CC1 | -23.7
21 | CC(=O)N1CCCC(c2ccnc(Nc3cnccn3)n2)C1 (centres undefined) | -12.5
22 | CNC(=O)C1(c2cnccn2)CCCN1C(=O)c1ccccn1 (centres undefined) | 10.1

Row | SMILES | cytotoxicity at 10 µM [%]
23 | C=Cn1ncc(CN2C[C@@H]3C[C@@H](O)CN3C[C@@H]2Cc2ccccc2)c1C | 4.02
24 | Cn1ccc(C(=O)N2CCC(Cc3cccc4ncccc34)CC2)n1 | -3.17
25 | CC(=O)N1Cc2ccccc2CC2(CCCCN2C)C1 (centres undefined) | 3.87
26 | CC(=O)NCCNC(=O)Nc1cc(C(C)(C)C)sc1C#N | 0.665
27 | O=C(Nc1c(N2CCCC2)cccc1N1CCCC1)c1cnsn1 | -43
28 | CC(O)CCN(C)C(=O)Nc1cc(F)cc(Br)c1 (centres undefined) | 4.12
29 | O=C(Nc1cc(C(F)(F)F)c[nH]c1=O)C1CCCNC1 (centres undefined) | 5.15
30 | CCN(Cc1nccn1C)C1CCN(c2ccccc2)C1=O (centres undefined) | 4.19
31 | Cc1nnc(NC(=O)NCc2ccc(C)n2C)s1 | -2.08
32 | COC(=O)c1ccoc1CN(C1CC1)C1CCS(=O)(=O)C1 (centres undefined) | 2.22
33 | CC(C)c1nccn1CC1CCCN1Cc1nc2ccccc2n1C (centres undefined) | -43.9
34 | CCc1c(NCc2cccnc2)cnn1CC(C)C | -0.625
35 | CCC(CNC(=O)Cn1ccnc1)Oc1cccc(F)c1 (centres undefined) | -45.8
36 | Cc1cc(C)c(CNC(=O)NCCc2cccnc2)c(=O)[nH]1 | -53.3
37 | Cn1cccc(NC(=O)NCc2cccc(CO)c2)c1=O | -55.5
38 | COCCN1CCC(CNC(=O)Nc2ccc(-c3ccccc3)cc2)C1 (centres undefined) | -15.2
39 | O=C(CCC1CCCCO1)NCc1cnn(-c2ccc(F)cc2F)c1 (centres undefined) | -11.4
40 | O=C(NCCN1CCOCC1)c1ccc(OCc2ccccc2)nc1 | -5.97
41 | O=C(OC1CCC1)c1ncccc1C(F)(F)F | 10.6
42 | CN(Cc1ccc2c(c1)OCO2)C(=O)c1ccc(=O)n(C)c1 | -9.17
43 | Clc1ccc2oc(C3CCN(Cc4nc(C5CC5)no4)CC3)nc2c1 | -5.15
44 | Cc1ccc(CN(C)C(=O)CN2CCCC2Cn2cncn2)cc1 (centres undefined) | 7.84

Row | SMILES | cytotoxicity at 10 µM [%]
45 | CN(C)C(=O)C1CCCN1CCCNC(=O)c1ccccc1Cl (centres undefined) | -8.27
46 | CNC(=O)Cc1ccccc1NC(=O)C1CCCC1 | 31.1
47 | Cc1c(C(=O)NC2(C#N)CCSC2)nnn1-c1ccccc1Cl (centres undefined) | -5.34
48 | COCCOc1ncccc1C(=O)Nc1c(C)cnn1CC1CC1 | 3.36
49 | CCC(C)Oc1cc(C(=O)Nc2nnc(C(C)C)[nH]2)ccn1 (centres undefined) | -11.2
50 | CSc1ccsc1C(=O)NS(=O)(=O)c1ccc(F)cc1 | -3.91
51 | Cc1cc(=O)[nH]cc1C(=O)N1CCN(C)c2ccccc2C1 | -10.1
52 | Cc1cnn(CC(C)NCc2c(C)nn(Cc3ccccc3)c2C)c1 (centres undefined) | -4.66
53 | COC(=O)C1CCN(C(=O)Nc2cc(-n3cccc3)ccc2F)CC1 | 5.44
54 | COC1CCC(N(C)c2ccnc(N(C)C)n2)CC1 (centres undefined) | -13.6
55 | Cc1cnn(CC2CCCN2Cc2cc(=O)n3cccc(C)c3n2)c1 (centres undefined) | 0.442
56 | CCN(CC(=O)NC(C)C)S(=O)(=O)N1CCC(C)C1 (centres undefined) | -3.26
57 | COCC(NC(=O)c1cc[nH]n1)c1cccc(C(F)(F)F)c1 (centres undefined) | -10.7
58 | CN1CCN(Cc2cnc3n2CCN(C(=O)c2ccncc2)C3)CC1 | -73.8
59 | CCOCC1CN(C(=O)Cc2ccccn2)Cc2c1cnn2CC (centres undefined) | -69.3
60 | CNc1ncc(-c2ccnn2C2CCN(C(C)=O)CC2)cn1 | 0.581
61 | Cc1nn(C)c(C)c1CN(C)c1nc(C2CCCC2)nc2c1cnn2C | 27.9
62 | Cn1ccnc1C1CCCN(C(=O)c2ccncc2F)C1 (centres undefined) | 3.18
63 | COc1ccc(NC(=O)c2cccc(CN3CCCC3C)c2)cc1OC (centres undefined) | 0.636
64 | COCc1noc(-c2ccc(N3CCCC3c3nccs3)nc2)n1 (centres undefined) | 7.12
65 | NCCO[C@H]1C[C@@H](O)C12CCN(C1Cc3ccccc3C1)CC2 | 20.7
66 | Nc1ncccc1CN1C[C@H]2OC(=O)N(Cc3ccccn3)[C@H]2C1 | 13.9

Row | SMILES | cytotoxicity at 10 µM [%]
67 | CC(C)n1ccnc1C1CCN(Cc2ccc(C(F)(F)F)c(F)c2)CC1 | -7.43
68 | COCCCN1C(=O)CC[C@H]2CN(c3ccc(C(N)=O)cn3)CC[C@H]21 | 5.03
69 | CCC[C@@H]1CN(S(=O)(=O)c2ccc(OC)c(OC)c2)C[C@H]1NC(C)=O | 3.06
70 | CCc1cc(C(=O)NCC2CCN(Cc3ccncc3)CC2)on1 | 10.4
71 | CN(CCCN1CCCC1)[C@@H]1c2ccccc2C2(CCNCC2)[C@H]1O | -3.99
72 | CN(C)Cc1nnc(C2CCCN(c3nccc4ccccc34)C2)n1C (centres undefined) | -0.928
73 | CCN(CC)C(=O)c1ccc(Cl)c(NC(=O)c2cc(C(C)C)on2)c1 | 6.9
74 | Cc1nccn1CCC(=O)N1CCC2(CCC(=O)N(CC3CC3)C2)CC1 | -8.46
75 | CSc1nc(O)c(Cc2ccccc2)c(=O)n1-c1ccccc1 | -6.24
76 | COc1cc(Cl)cc(C(=O)N2CCC3(CCCNC3)C2)c1 (centres undefined) | -7
77 | COc1cccc(S(=O)(=O)N2CCN(C)[C@@H]3CS(=O)(=O)C[C@@H]32)c1 | -9.6
78 | Cc1cc(C(F)(F)F)nc(CCNC(C)Cn2ccnc2)n1 (centres undefined) | 4.21
79 | Cc1ccnc(CC(C)N(C)Cc2ccc3c(c2)CCO3)c1 (centres undefined) | 1.63
80 | Cc1nc(NCc2ccc(C)o2)cc(C2CCNCC2)n1 | 4.52
81 | CN1CC2(CCCN(Cc3cccc(Oc4ccccc4)c3)C2)OC1=O (centres undefined) | 5.09
82 | Cc1ccc(C(=O)N2C[C@@H](C(=O)O)[C@H](c3ccncc3)C2)cc1F | -11.2
83 | COc1ccc(C(=O)C2CCCN(Cc3ccc(C)o3)C2)c(OC)c1 (centres undefined) | 1.17
84 | N#CCCn1nc(C(F)(F)F)c2c1CCCC2 | -11.9
85 | Cc1ncccc1O[C@H]1CCN(C(=O)Cc2cccs2)CC[C@@H]1O | 5.92
86 | COCc1cccc(CNC(=O)c2c(C)noc2C(C)C)c1 | 0.153
87 | O=C(CN1CCCC1Cn1cncn1)NCCOc1ccc(F)cc1 (centres undefined) | -3.56
88 | CC(C)Oc1ncccc1CNC(=O)NC1CCOc2ccccc21 (centres undefined) | -3.16

Row | SMILES | cytotoxicity at 10 µM [%]
89 | Cc1cnn(CC2CCCCN2C(=O)c2ccc(NC3CC3)nc2)c1 (centres undefined) | -11.9
90 | CC(C)Sc1ncccc1C(=O)NCc1ccoc1 | -0.945
91 | CCN(c1cc(C)cc(C)c1)S(=O)(=O)c1cc(C(=O)O)cs1 | -1.92
92 | COc1ccc(F)cc1C(=O)N1CCCC(n2nc(C)nc2C)C1 (centres undefined) | 3.05
93 | O=C(Cc1cn2ccsc2n1)N1CCCC(n2cncn2)C1 (centres undefined) | -5.97
94 | N#Cc1ccc(C(=O)NCCCNc2ccc(C(F)(F)F)cn2)cc1 | -4.53
95 | Cc1ccc(CC(=O)N2CCN(CC(O)c3ccccc3)CC2)cn1 (centres undefined) | -10.9
96 | COCCN1CCCN(C(=O)NC(C)Cn2cccn2)CC1 (centres undefined) | -9.39
97 | Cc1[nH]ncc1C(=O)N1CCCC(n2cncn2)C1 (centres undefined) | 7.75
98 | Cc1cc(C)n(CCCn2cncc2-c2ccc3c(c2)CC(C)N3C)n1 (centres undefined) | 0.94
99 | Cc1csc(C(Cc2ccsc2)NC(=O)CN(C)Cc2cccnc2)n1 (centres undefined) | 0.471
100 | Cc1cnnn1Cc1nnn2c1CN(Cc1ccccn1)CCC2 | 9.73
101 | COCc1cnc2n1CCN(C1CCC1)C2C (centres undefined) | 4.77
102 | CCOC(=O)C1(Cc2ccccc2-c2ccccc2OC)CCNCC1 | -1.47
103 | CN1C(=O)CC(c2cnn(C)c2)C12CCN(C(=O)c1ccncc1)CC2 (centres undefined) | -84.4
104 | Cc1ccccc1CN1C[C@@H](C(=O)N2CCCCO2)C[C@H]2OCC[C@H]21 | -68.5
105 | Cc1ccc(N2C[C@H](C(=O)NCC3CC3)[C@@H]3CCO[C@@H]3C2)nn1 | -67.6
106 | Fc1ccc(CN2CCC3(CC2)CCN(Cc2nccs2)CC3)cc1 | 4.92
107 | COCCN1CCc2cc(C(=O)O)c(-c3ccoc3)nc2CC1 | -75.6
108 | Cc1nc[nH]c1CN1C[C@@H]2OCCN(c3ncccn3)[C@@H]2C1 | -70.4
109 | CC(=O)NCC(=O)N1CCn2cc(CN(C)Cc3ccco3)nc2C1 | 4.81
